Screens (PubChem BioAssay)
VIM-2 inhibitor: blocks Pseudomonas aeruginosa VIM-2 metallo-beta-lactamase | purified VIM-2, nitrocefin hydrolysis, epi-absorbance fluorescence | inhibition, % at 5.6 µM | AID 1527 | 290,000 compounds, 0.89% hits;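 active means inhibition above the mean of all tested compounds plus 3 SD, cutoff set per screening run, cut at about 7.5% in these data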;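 further: red hydrolysis product quenches plate fluorescence so inhibitors raise well fluorescence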
MEKK2wt PB1 HTS: raises or lowers MEK5 binding to wildtype human MEKK2 PB1 domain; Q9Y2U5; 290,000 compounds, 1.1% hits; binding response (% of control), % at 10 µM; AID 1531; bead flow cytometry, Alexa488-MEK5 binding to MEKK2 WT; actives lie on both sides; in the data active means binding response below about 67% or above about 130%; inconclusive means no clear call, values can overlap the other calls; inactive means in between
MEKK3 PB1 HTS: MEKK3-MEK5 PB1 interaction, increase or decrease. Q99759. binding response (% of control), % at 10 µM. bead-based flow cytometry, Alexa488-MEK5 binding to MEKK3; actives lie on both sides; 0 = blocked by unlabeled MEK5, 100 = vehicle. 290,000 compounds, 1.4% hits;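 active means binding response more than 3 SD above or below the average of its plate-row segment, actives on both sides; inconclusive means wells at one plate position flagged as instrument error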;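 further: Alexa488 bead fluorescence after subtracting the streptavidin-only scavenger bead signal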
Target sequence (Q99759 whole entry, looked up): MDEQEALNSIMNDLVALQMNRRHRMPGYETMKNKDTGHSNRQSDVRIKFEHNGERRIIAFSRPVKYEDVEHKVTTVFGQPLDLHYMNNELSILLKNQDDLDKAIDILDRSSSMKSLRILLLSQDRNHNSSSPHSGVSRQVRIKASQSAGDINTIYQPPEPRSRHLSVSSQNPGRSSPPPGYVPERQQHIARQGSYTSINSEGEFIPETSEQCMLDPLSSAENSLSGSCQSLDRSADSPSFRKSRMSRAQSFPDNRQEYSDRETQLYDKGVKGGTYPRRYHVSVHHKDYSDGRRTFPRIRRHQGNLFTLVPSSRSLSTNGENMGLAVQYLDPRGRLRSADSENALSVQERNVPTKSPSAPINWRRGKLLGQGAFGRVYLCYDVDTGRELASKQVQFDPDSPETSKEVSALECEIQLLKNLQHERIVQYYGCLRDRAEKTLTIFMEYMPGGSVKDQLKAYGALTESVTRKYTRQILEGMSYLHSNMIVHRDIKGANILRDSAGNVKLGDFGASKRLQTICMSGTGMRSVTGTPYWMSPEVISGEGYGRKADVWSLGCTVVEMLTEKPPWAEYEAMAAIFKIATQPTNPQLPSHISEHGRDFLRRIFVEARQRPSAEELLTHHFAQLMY
MEKK2 mut-MEK5: signal of MEK5 binding to mutant human MEKK2 PB1 domain. bead flow cytometry, Alexa488-MEK5 binding to MEKK2 mutant. percent response, % at 10 µM. 290,000 compounds, 0.35% hits. AID 1530; in the data active means percent response above about 24%, passing the limit was not always enough
IMP-1 inhibitor: inhibitors of Pseudomonas aeruginosa IMP-1 metallo-beta-lactamase; purified IMP-1, nitrocefin hydrolysis, epi-absorbance fluorescence; inhibition, % at 5.6 µM; 290,000 compounds, 0.45% hits;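 active means inhibition above the mean plus 3 SD of all compounds in the same screening run, cut at about 4.5% in these data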
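Material – recombinant IMP-1 enzyme, purified · Amount – IMP-1 0.2 nM before substrate addition · Medium – HEPES buffer pH 7.1 with ZnSO4 and Brij 35 · Timing – 25 °C, 15 min preincubation, 25 min reaction · Measured by – plate fluorescence quenching by hydrolysis product, ex 480/em 530 nm · Read-out – percent enzyme inhibition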
MEKK2wt confirm: raises or lowers MEK5 binding to wildtype human MEKK2, retest. shares compounds with MEKK3 PB1 HTS. bead flow cytometry, Alexa488-MEK5 binding to MEKK2 WT; actives lie on both sides. binding response (% of control), % at 10 µM. 5,900 compounds, 2.4% hits. AID 1892; in the data active means binding response below about 16% or above about 210%; inactive means in between
MEKK2mut-MEK5: signal of MEK5 binding to mutant human MEKK2, retest; percent response, % at 10 µM; 5,900 compounds, 2% hits; shares compounds with MEKK3 PB1 HTS; bead flow cytometry, Alexa488-MEK5 binding to MEKK2 mutant; in the data active means percent response mostly above about 71%, no sharp cut-off; inactive means mostly below about 38%;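 further: higher means compound restores mutant binding toward wildtype level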
MEKK3-MEK5 inh: MEKK3-MEK5 PB1 inhibition, single concentration confirmation | shares compounds with MEKK3 PB1 HTS | bead flow cytometry, Alexa488-MEK5 binding to MEKK3; active compounds read low | binding response (% of control), % at 10 µM | 5,900 compounds, 1.8% hits | AID 1894;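 active means binding response below 72% of control, or above a set upper limit, though filed actives all read lower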;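 further: lower values mean stronger disruption of MEK5 binding to MEKK3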
Numbers stand for hits; i = inactive; ? = inconclusive; nt = no result given; [ ] = remark or other dose. This is a sample that favours compounds with a hit; in the whole collection about 3.4% have one here.

SMILES	VIM-2 inhibitor	MEKK2wt PB1 HTS	MEKK3 PB1 HTS	MEKK2 mut-MEK5	IMP-1 inhibitor	MEKK2wt confirm	MEKK2mut-MEK5	MEKK3-MEK5 inh
CN(C)S(=O)(=O)c1ccc(NC(=O)N2CCN(c3cccc(C(F)(F)F)c3)CC2)cc1	i	i	i	i	i	nt	nt	nt
Cc1ccc(CSc2nc3ccsc3c(=O)n2Cc2ccccn2)cc1	i	i	139	i	i	i	i	i
CCOc1ccc2nc(SCC(=O)N3c4ccccc4Sc4ccccc43)sc2c1	i	i	i	i	i	nt	nt	nt
CCOC(=O)c1sc(NC(=O)c2ccc(S(=O)(=O)N3CCCCCC3)cc2)nc1-c1ccccc1	i	i	i	i	i	nt	nt	nt
CS(=O)(=O)N(CCCC(=O)N1CCCCCC1)c1cccc(Cl)c1	i	i	i	37.0	i	i	i	i
COCc1ccc(CN2CCC(C(=O)Nc3cccc(-c4cscn4)c3)CC2)o1	i	i	i	i	i	nt	nt	nt
CN(C)S(=O)(=O)c1cccc(C(=O)Nc2ccccc2Cl)c1	i	i	i	i	i	nt	nt	nt
COc1ccc(C2c3ccc(O)cc3Oc3ncn(CCN4CCOCC4)c(=N)c32)cc1 (configuration not stated)	i	i	i	i	i	nt	nt	nt
O=c1[nH]n2c(=O)c3c([nH]c2c1N=Nc1cccc(Cl)c1)CCCC3	i	i	48[inhibitor]	i	i	i	i	i
Cc1ccc(Sc2c(C)nn(C(=O)C3CC3)c2C)cc1	i	i	i	i	i	nt	nt	nt
O=C(Nc1ccc(Cl)cc1)c1ccc(S(=O)(=O)N2CCOCC2)cc1	i	i	i	i	i	nt	nt	nt
O=C(Cc1ccccc1)NNC(=S)Nc1ccc(Cl)cc1	i	i	i	i	i	nt	nt	nt
COc1cccc(Nc2ccc(Nc3cccc(OC)c3)nn2)c1	i	172	i	76	i	i	i	i
CC(=O)c1c(C)oc2c1cc(NS(=O)(=O)c1ccc(C(=O)O)cc1)c1ccccc12	i	i	i	i	i	nt	nt	nt
COC(=O)c1cc(=O)nc2sc3cc(OC)ccc3n12	i	i	122.0	i	i	i	i	i
COC(=O)CSC1=C(C#N)C(c2ccccc2)CC(=O)N1 (configuration not stated)	i	-2.0[inhibitor]	2.0[inhibitor]	i	i	i	i	i
O=C1c2ccccc2S(=O)(=O)c2cc(N3CCN(c4ccccc4)CC3)ccc21	nt	i	i	i	nt	nt	nt	nt
CCCCCCCCC1=NCCc2c1[nH]c1ccccc21	i	159.0	i	54.0	i	i	i	i
O=C(NCc1nnc2c(C(F)(F)F)cc(Cl)cn12)c1cccnc1	i	i	i	i	i	nt	nt	nt
OCC1(Cc2ccccc2)CCN(CCCC2CCCC2)CC1	i	i	i	i	i	nt	nt	nt
O=C(Nc1ccc(Cl)c(-c2nc3ccccc3[nH]2)c1)c1ccc2c(c1)OCO2	i	i	i	i	i	nt	nt	nt
Cc1csc2ncc(C(=O)NCCC(c3ccccc3)c3ccccc3)c(=O)n12	i	i	130	i	i	i	i	i
N#Cc1cccc(Oc2ccc(-c3cnc4ccccc4n3)cc2)c1C#N	i	i	130.0	i	i	i	i	i
CCO/C=C1\SC(=S)N(c2ccc(Cl)cc2)C1=O	i	i	i	i	i	nt	nt	nt
COC(=O)c1ccc(COc2ncnc3sccc23)cc1	i	i	i	i	i	nt	nt	nt
SMILES	VIM-2 inhibitor	MEKK2wt PB1 HTS	MEKK3 PB1 HTS	MEKK2 mut-MEK5	IMP-1 inhibitor	MEKK2wt confirm	MEKK2mut-MEK5	MEKK3-MEK5 inh
Cc1ccc(S(=O)(=O)Cn2nnnc2C(C(C)C)N2CCN(C(=O)c3ccco3)CC2)cc1 (configuration not stated)	i	i	i	i	i	nt	nt	nt
COc1ccccc1-c1c(C(F)(F)F)oc2cc(OC(=O)c3cccc([N+](=O)[O-])c3C)ccc2c1=O	i	i	i	i	i	nt	nt	nt
CCN1C(=O)C2C(c3ccc(O)c(OC)c3)NC(C)(C(=O)OC)C2C1=O (configuration not stated)	i	i	i	i	i	nt	nt	nt
CCCNC(=O)C(=O)NCc1ccccn1	i	i	i	i	i	nt	nt	nt
COc1cccc(-c2cc(C(=O)NCCCN3CCOCC3)no2)c1	i	i	i	i	i	nt	nt	nt
O=C(NNC(=S)Nc1cccc(C(F)(F)F)c1)c1ccccc1Cl	i	i	66[inhibitor]	i	i	i	i	i
CCOC(=O)N1CCN(S(=O)(=O)c2ccc(C(=O)Nc3nc4ccc(F)cc4s3)cc2)CC1	i	nt	nt	nt	i	nt	nt	nt
Brc1ccc(-c2nnc3ccc(N4CCN(c5ccccc5)CC4)nn23)cc1	i	-1.0[inhibitor]	0.0[inhibitor]	i	i	i	i	i
N=C1CCCN1CC(=O)c1ccc(Br)cc1	i	i	143.0	i	i	i	i	i
N=c1c2c(-c3ccccc3)c(-c3ccccc3)n(Cc3ccco3)c2ncn1CCCN1CCOCC1	i	149	i	i	i	i	i	i
Cc1nc2nc(SCC(=O)NCCN3CCOCC3)nn2c(C)c1Cc1ccccc1	i	i	i	i	i	nt	nt	nt
CCc1ccc(C2=NN(CCC(=O)NC3CC3)C(=O)CC2)cc1	i	i	144.0	i	i	i	i	i
CC(C)OC(=O)CN1CCN(C2c3ccccc3-c3ccccc32)CC1	i	i	i	i	i	nt	nt	nt
Cc1c(C(=O)NC2CCCc3ccccc32)oc2ccc(S(=O)(=O)N3CCOCC3)cc12 (configuration not stated)	i	i	82[inhibitor]	i	i	i	i	i
COc1ccc(-c2csc(N(CCCN(C)C)C(=O)c3ccc(F)cc3)n2)cc1	i	140	i	25	i	i	i	i
O=C(CSc1nc2cc(Cl)ccc2s1)NC(=O)NCc1ccco1	i	i	81.0[inhibitor]	i	i	i	i	i
